Assay results as given in ChEMBL document CHEMBL3588766 (Bioorg Med Chem, 2015).
Values after ≈ are worked out from the molar mass of the structure shown. Active and inactive are the calls of the source. The calls are words filed in the database; no cut-off is given here.

Experiments:
Bile acid receptor [1] = biological target: T1, Bile acid receptor (Homo sapiens, UniProt Q96RI1); assay: Agonist activity at human full length FXR expressed in HeLa cells cotransfected with pSG5-human RXR after 24 hrs by Dual-Glo luciferase reporter gene assay; format: cell-based
T1 sequence (Q96RI1 whole entry): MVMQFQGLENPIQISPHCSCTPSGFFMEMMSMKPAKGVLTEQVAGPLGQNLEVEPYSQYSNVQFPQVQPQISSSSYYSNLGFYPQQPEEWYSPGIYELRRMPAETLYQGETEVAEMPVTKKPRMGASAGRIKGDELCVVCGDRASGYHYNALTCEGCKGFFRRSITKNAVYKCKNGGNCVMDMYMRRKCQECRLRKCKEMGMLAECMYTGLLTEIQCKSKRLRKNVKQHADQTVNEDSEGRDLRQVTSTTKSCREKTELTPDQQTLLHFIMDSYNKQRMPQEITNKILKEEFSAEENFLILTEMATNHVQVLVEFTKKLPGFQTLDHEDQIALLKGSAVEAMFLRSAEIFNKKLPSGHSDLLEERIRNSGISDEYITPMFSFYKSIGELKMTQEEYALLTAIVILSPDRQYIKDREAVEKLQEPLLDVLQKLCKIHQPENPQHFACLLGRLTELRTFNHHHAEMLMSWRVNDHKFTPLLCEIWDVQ

[2] = biological target: T2, Bile acid receptor (Homo sapiens) (UniProt Q96RI1); assay: Agonist activity at human full length FXR expressed in HeLa cells cotransfected with pSG5-human RXR at 10 uM after 24 hrs by Dual-Glo luciferase reporter gene assay; format: cell-based
T2 sequence (whole entry): T1 sequence (Q96RI1 whole entry)
Outline: (§1)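 HeLa cells, seeded 8,000/well 24 h ahead, calcium phosphate transfected with pcDNA3-hFXR (CMV), pSG5-hRXR, BSEP-promoter firefly luciferase and pRL-SV40 renilla control. Medium at 0.5% charcoal-stripped FCS; compound in 0.1% DMSO for 24 h. Dual-Glo firefly/renilla ratio, expressed relative to 3 µM GW4064. Triplicate wells, ≥3 independent runs.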

[3] = biological target: T2, Bile acid receptor (Homo sapiens); assay: Antagonist activity at human full length FXR expressed in HeLa cells cotransfected with pSG5-human RXR at 10 uM after 24 hrs by Dual-Glo luciferase reporter gene assay; format: cell-based
[4] = Solubility of the compound in 1% aqueous DMSO solution by HPLC analysis; format: physicochemical
[5] = Metabolic stability in Sprague-Dawley rat liver microsomes assessed as compound remaining at 10 uM by HPLC analysis; format: ADME; conditions: read-out: Stability
Outline: (§2)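 Compound at 10 µM final, preincubated 5 min at 37 °C in 0.1 M phosphate buffer pH 7.4 with NADPH-regenerating system, then Sprague–Dawley rat liver microsomes added. Stopped with ice-cold methanol at 0, 15, 30, 60 min. Remaining parent quantified by phenyl-column HPLC (UV 330/254 nm) against an external calibration. Controls run without NADPH and with heat-inactivated microsomes.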

[6] = Metabolic stability in Sprague-Dawley rat liver microsomes assessed as compound remaining at 10 uM after 15 mins by HPLC analysis; format: ADME; conditions: read-out: Stability; outline: as §2
[7] = Metabolic stability in Sprague-Dawley rat liver microsomes assessed as compound remaining at 10 uM after 30 mins by HPLC analysis; format: ADME; conditions: read-out: Stability; outline: as §2
[8] = Metabolic stability in Sprague-Dawley rat liver microsomes assessed as compound remaining at 10 uM after 60 mins by HPLC analysis; format: ADME; conditions: read-out: Stability; outline: as §2
HepG2 [9] = assay: Cytotoxicity against human HepG2 cells at 5 uM after 48 hrs by LDH assay (reference value: 0%); format: cell-based; conditions: hepg2, 48 h
Outline: (§3)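 HepG2 at 3*10⁴ cells/well, moved to 1% charcoal-stripped FCS medium after 24 h, then compound for 48 h. Triton X-100 (2%) added 2 h before reading as 100% lysis control; untreated = 0%. Supernatant mixed with LDH substrate for 20 min, absorbance 490 nm against 690 nm reference. Triplicates, ≥4 independent repeats.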

HepG2 [10] = assay: Cytotoxicity against human HepG2 cells at 10 uM after 48 hrs by LDH assay (reference value: 0%); format: cell-based; conditions: hepg2, 48 h; outline: as §3
HepG2 [11] = assay: Cytotoxicity against human HepG2 cells at 50 uM after 48 hrs by LDH assay (reference value: 0%); format: cell-based; conditions: hepg2, 48 h; outline: as §3
[12] = Cytotoxicity against human HepG2 cells assessed as cell proliferation at 5 uM after 48 hrs by WST-1 assay (Rvb =100%); format: cell-based; conditions: read-out: Activity
Outline: (§4)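 HepG2 seeded at 3*10⁴ cells/well in 10% FCS DMEM; after 24 h switched to 1% charcoal-stripped FCS and exposed to compound for 48 h. Revlotron 100 µM as positive control; Zileuton 100 µM and DMEM/1% DMSO as negative controls. WST reagent for 45 min, absorbance 450/620 nm, untreated set to 100%. Triplicates, ≥4 repeats.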

[13] = Cytotoxicity against human HepG2 cells assessed as cell proliferation at 10 uM after 48 hrs by WST-1 assay (Rvb =100%); format: cell-based; conditions: read-out: Activity; outline: as §4
[14] = Cytotoxicity against human HepG2 cells assessed as cell proliferation at 50 uM after 48 hrs by WST-1 assay (Rvb =100%); format: cell-based; conditions: read-out: Activity; outline: as §4
[15] = biological target: T2, Bile acid receptor (Homo sapiens); assay: Partial agonist activity at FXR in human HepG2 cells assessed as induction of BSEP gene expression at 0.1 uM after 24 hrs by qRT-PCR analysis (reference value: 100%); format: cell-based
Outline: (§5)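 HepG2 (BSEP, SHP, OSTα) or HT-29 (IBABP) cells seeded at 2*10⁶/well, moved to MEM with 1% charcoal-stripped FCS for 24 h, then treated 24 h with 0.1 µM compound in 0.1% DMSO; CDCA 50 µM as reference. Total RNA extracted; qRT-PCR in duplicate, ≥4 independent experiments, comparative ΔΔCt quantification.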

[16] = biological target: T2, Bile acid receptor (Homo sapiens); assay: Partial agonist activity at FXR in human HepG2 cells assessed as induction of SHP gene expression at 0.1 uM after 24 hrs by qRT-PCR analysis (reference value: 100%); format: cell-based; outline: as §5
[17] = biological target: T2, Bile acid receptor (Homo sapiens); assay: Partial agonist activity at FXR in human HepG2 cells assessed as induction of OST-alpha gene expression at 0.1 uM after 24 hrs by qRT-PCR analysis (reference value: 100%); format: cell-based; outline: as §5
[18] = biological target: T2, Bile acid receptor (Homo sapiens); assay: Partial agonist activity at FXR in human HT-29 cells assessed as induction of IBABP gene expression at 0.1 uM after 24 hrs by qRT-PCR analysis (reference value: 100%); format: cell-based; outline: as §5
[19] = biological target: T2, Bile acid receptor (Homo sapiens); assay: Agonist activity at human full length FXR expressed in HeLa cells cotransfected with pSG5-human RXR at 50 uM after 24 hrs by Dual-Glo luciferase reporter gene assay; format: cell-based; outline: as §1
[20] = biological target: T2, Bile acid receptor (Homo sapiens); assay: Agonist activity at human full length FXR expressed in HeLa cells cotransfected with pSG5-human RXR at 30 uM after 24 hrs by Dual-Glo luciferase reporter gene assay; format: cell-based; outline: as §1
[21] = biological target: T2, Bile acid receptor (Homo sapiens); assay: Antagonist activity at human full length FXR expressed in HeLa cells cotransfected with pSG5-human RXR at 30 uM after 24 hrs by Dual-Glo luciferase reporter gene assay; format: cell-based
[22] = Solubility of the compound in 1% aqueous DMSO solution measured after 4 hrs by HPLC analysis; format: physicochemical
Bile acid receptor [23] = biological target: T1, Bile acid receptor; assay: Antagonist activity at human full length FXR expressed in HeLa cells cotransfected with pSG5-human RXR after 24 hrs by Dual-Glo luciferase reporter gene assay; format: cell-based

Compound Cc1ccccc1-c1noc(-c2ccc(C(=O)O)cc2)n1 has an EC50 (Bile acid receptor [1]) of 0.22 µM.
For Oc1ccc(-c2nc(-c3ccccc3)no2)cc1, the Activity [2] was “inactive” and the inhibition [3] was “inactive”.
Compound Cc1ccccc1-c1noc(-c2cccc(C(=O)O)c2)n1 has an EC50 (Bile acid receptor [1]) of 0.0072 µM, a solubility [4] of 0.033 mg/mL (≈ 118 µM) and a remaining at 10 µM [5] of 99.4%. For the same compound, the remaining at 0.25 h, 10 µM [6] was 84.6%, the remaining at 0.5 h, 10 µM [7] was 71.3% and the remaining at 1 h, 10 µM [8] was 53.9%. For the same compound, the Activity (HepG2 [9]) was 0%, the Activity (HepG2 [10]) was 0% and the Activity (HepG2 [11]) was 15%. It also gave a viability at 48 h, 5 µM [12] of 109%, a viability at 48 h, 10 µM [13] of 87% and a viability at 48 h, 50 µM [14] of 86%. The Activity [15] was 395%, the Activity [16] was 515% and the Activity [17] was 339%. For the same compound, the Activity [18] was 295%.
CC(C)c1nc(-c2ccccc2)no1 gave an Activity [19] of 12.3%.
For COc1ccc(-c2sc(-c3ccc(C)cc3)nc2O)cc1, the Activity [20] was “inactive” and the inhibition [21] was “inactive”.
CCN(CC)c1ccc2cc(-c3nc(-c4ccccc4)no3)c(=O)oc2c1 showed an EC50 (Bile acid receptor [1]) of 0.46 µM, a solubility [4] of 0.0101 mg/mL (≈ 27.9 µM) and a solubility at 4 h [22] of 0.00998 mg/mL (≈ 27.6 µM).
For COc1ccc(-c2nc(-c3cccc(C(F)(F)F)c3)no2)cc1, the EC50 (Bile acid receptor [1]) was 2.9 µM.
Cc1ccc(-c2noc(-c3ccc(Cl)cc3)n2)cc1 gave an EC50 (Bile acid receptor [1]) of 0.41 µM.
For Brc1ccc(-c2nc(-c3ccccc3)no2)cc1, the EC50 (Bile acid receptor [1]) was 0.35 µM.
In the case of c1ccc(-c2noc(-c3ccccc3)n2)cc1, the EC50 (Bile acid receptor [1]) is reported as 0.53 µM.
With COc1ccc(-c2nc(-c3ccccc3C)no2)cc1 the EC50 (Bile acid receptor [1]) was 0.12 µM.
COc1ccc(-c2nc(-c3ccccc3)no2)cc1 showed an IC50 (Bile acid receptor [23]) of 16.4 µM.
